Test results published in ChEMBL document CHEMBL3352316, “Optimization of physicochemical properties and safety profile of novel bacterial topoisomerase type II inhibitors (NBTIs) with activity against Pseudomonas aeruginosa” (Bioorg Med Chem, 2014).
≈ marks a conversion by molar mass, not a printed value.

Legend:
Pseudomonas aeruginosa [1] = experiment: Antimicrobial activity against Pseudomonas aeruginosa PAO1 after 18 to 20 hrs by broth microdilution; type: functional
Outline: (§1)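 Broth microdilution followed CLSI guidelines in Mueller Hinton broth. Inocula were grown 18–20 h at 35 °C on blood agar. Compound in DMSO was tested in doubling dilutions from 64 to 0.06 µg/mL, at 2% DMSO final. Plates were incubated 18–20 h and read at OD 620 nm. MIC was taken as the concentration giving >90% growth inhibition.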

[2] = Aqueous solubility of the compound; type: physicochemical; conditions: buffer
Escherichia coli [3] = experiment: Antimicrobial activity against Escherichia coli W3110 after 18 to 20 hrs by broth microdilution; type: functional; conditions: K-12 substr. W3110; outline: as §1
[4] = Partition co-efficient, log D of the compound at pH 7.4 by shake flask method; type: physicochemical; conditions: buffer
Outline: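 Shake-flask method with 10 mM phosphate buffer pH 7.4 against n-octanol, shaken 1 h at 1200 rpm to equilibrium. Analysis was by LC/UV with MS confirmation.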

Staphylococcus aureus = experiment: Antimicrobial activity against methicillin-susceptible Staphylococcus aureus after 18 to 20 hrs by broth microdilution; type: functional; outline: as §1
[5] = Inhibition of Escherichia coli topoisomerase IV ATPase activity
[6] = Fraction unbound in human plasma by LC/MS-MS analysis; type: ADME, cell-free
Outline: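 Equilibrium dialysis: 10 µM compound was spiked into human plasma against phosphate buffer and rotated at 37 °C for 16 h. Plasma and buffer concentrations were quantified by LC/MS–MS with a C18 column and ESI MRM detection.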

[7] = biological target: Voltage-gated inwardly rectifying potassium channel KCNH2 (Homo sapiens, UniProt Q12809); experiment: Inhibition of human ERG by cell-based patch clamp method
Chain of Voltage-gated inwardly rectifying potassium channel KCNH2 (Q12809 whole entry): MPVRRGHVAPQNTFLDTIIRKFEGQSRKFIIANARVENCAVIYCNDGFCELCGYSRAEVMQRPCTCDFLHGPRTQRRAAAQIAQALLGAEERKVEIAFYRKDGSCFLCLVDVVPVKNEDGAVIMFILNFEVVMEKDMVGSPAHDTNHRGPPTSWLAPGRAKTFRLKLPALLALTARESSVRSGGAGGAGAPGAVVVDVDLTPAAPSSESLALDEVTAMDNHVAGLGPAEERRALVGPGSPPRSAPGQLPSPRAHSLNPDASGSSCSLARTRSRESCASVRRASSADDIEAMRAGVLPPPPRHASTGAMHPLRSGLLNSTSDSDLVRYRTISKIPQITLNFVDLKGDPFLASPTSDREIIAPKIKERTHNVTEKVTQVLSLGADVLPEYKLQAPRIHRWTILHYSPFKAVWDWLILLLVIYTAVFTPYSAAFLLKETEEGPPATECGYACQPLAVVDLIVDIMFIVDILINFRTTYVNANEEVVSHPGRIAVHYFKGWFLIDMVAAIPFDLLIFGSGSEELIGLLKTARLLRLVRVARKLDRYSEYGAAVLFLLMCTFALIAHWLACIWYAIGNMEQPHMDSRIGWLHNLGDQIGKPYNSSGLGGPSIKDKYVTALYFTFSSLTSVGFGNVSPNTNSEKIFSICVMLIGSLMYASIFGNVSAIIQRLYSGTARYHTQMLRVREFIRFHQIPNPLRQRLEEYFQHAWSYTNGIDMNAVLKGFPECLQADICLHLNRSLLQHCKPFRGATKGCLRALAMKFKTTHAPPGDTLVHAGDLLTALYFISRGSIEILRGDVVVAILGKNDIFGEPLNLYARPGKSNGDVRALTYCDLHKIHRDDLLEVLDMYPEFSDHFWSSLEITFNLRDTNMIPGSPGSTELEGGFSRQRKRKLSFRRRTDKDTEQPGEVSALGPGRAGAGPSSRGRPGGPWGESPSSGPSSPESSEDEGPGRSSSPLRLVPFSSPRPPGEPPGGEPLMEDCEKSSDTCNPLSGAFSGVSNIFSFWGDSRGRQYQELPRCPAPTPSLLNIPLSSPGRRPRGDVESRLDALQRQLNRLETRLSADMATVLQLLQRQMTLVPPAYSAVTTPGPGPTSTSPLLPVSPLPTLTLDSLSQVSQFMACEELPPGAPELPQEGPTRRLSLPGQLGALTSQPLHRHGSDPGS

Escherichia coli [8] = experiment: Antimicrobial activity against Escherichia coli after 18 to 20 hrs by broth microdilution; type: functional; outline: as §1
Pseudomonas aeruginosa [9] = experiment: Antimicrobial activity against Pseudomonas aeruginosa clinical isolate after 18 to 20 hrs by broth microdilution; type: functional; outline: as §1
Klebsiella pneumoniae = experiment: Antimicrobial activity against Klebsiella pneumoniae after 18 to 20 hrs by broth microdilution; type: functional; outline: as §1
[10] = biological target: Voltage-dependent T-type calcium channel subunit alpha-1H (Homo sapiens, UniProt O95180); experiment: Inhibition of […] channel Cav3.2 (unknown origin)
Outline: (§2)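 Automated IonWorks patch clamp was run on CHO or HEK cells expressing each channel. A channel-specific voltage pulse was applied before compound and again about 3 min after addition.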

[11] = Clearance in rat at 10 mg/kg, iv; type: ADME, organism-based; design: dose 10 mg/kg, route intravenous; conditions: in vivo
Outline: (§3)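 Male rats (Wistar Han) and Beagle dogs received 10 mg/kg as a 15 min iv infusion. Serial 200 µL whole-blood samples were taken from 0 to 24 h. Plasma levels were measured by LC–MS/MS against a standard curve after methanol protein precipitation. Parameters were estimated non-compartmentally.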

[12] = biological target: Sodium channel protein type 5 subunit alpha (Homo sapiens, UniProt Q14524); experiment: Inhibition of […] channel Nav1.5 (unknown origin); outline: as §2
Chain of Sodium channel protein type 5 subunit alpha (Q14524 whole entry): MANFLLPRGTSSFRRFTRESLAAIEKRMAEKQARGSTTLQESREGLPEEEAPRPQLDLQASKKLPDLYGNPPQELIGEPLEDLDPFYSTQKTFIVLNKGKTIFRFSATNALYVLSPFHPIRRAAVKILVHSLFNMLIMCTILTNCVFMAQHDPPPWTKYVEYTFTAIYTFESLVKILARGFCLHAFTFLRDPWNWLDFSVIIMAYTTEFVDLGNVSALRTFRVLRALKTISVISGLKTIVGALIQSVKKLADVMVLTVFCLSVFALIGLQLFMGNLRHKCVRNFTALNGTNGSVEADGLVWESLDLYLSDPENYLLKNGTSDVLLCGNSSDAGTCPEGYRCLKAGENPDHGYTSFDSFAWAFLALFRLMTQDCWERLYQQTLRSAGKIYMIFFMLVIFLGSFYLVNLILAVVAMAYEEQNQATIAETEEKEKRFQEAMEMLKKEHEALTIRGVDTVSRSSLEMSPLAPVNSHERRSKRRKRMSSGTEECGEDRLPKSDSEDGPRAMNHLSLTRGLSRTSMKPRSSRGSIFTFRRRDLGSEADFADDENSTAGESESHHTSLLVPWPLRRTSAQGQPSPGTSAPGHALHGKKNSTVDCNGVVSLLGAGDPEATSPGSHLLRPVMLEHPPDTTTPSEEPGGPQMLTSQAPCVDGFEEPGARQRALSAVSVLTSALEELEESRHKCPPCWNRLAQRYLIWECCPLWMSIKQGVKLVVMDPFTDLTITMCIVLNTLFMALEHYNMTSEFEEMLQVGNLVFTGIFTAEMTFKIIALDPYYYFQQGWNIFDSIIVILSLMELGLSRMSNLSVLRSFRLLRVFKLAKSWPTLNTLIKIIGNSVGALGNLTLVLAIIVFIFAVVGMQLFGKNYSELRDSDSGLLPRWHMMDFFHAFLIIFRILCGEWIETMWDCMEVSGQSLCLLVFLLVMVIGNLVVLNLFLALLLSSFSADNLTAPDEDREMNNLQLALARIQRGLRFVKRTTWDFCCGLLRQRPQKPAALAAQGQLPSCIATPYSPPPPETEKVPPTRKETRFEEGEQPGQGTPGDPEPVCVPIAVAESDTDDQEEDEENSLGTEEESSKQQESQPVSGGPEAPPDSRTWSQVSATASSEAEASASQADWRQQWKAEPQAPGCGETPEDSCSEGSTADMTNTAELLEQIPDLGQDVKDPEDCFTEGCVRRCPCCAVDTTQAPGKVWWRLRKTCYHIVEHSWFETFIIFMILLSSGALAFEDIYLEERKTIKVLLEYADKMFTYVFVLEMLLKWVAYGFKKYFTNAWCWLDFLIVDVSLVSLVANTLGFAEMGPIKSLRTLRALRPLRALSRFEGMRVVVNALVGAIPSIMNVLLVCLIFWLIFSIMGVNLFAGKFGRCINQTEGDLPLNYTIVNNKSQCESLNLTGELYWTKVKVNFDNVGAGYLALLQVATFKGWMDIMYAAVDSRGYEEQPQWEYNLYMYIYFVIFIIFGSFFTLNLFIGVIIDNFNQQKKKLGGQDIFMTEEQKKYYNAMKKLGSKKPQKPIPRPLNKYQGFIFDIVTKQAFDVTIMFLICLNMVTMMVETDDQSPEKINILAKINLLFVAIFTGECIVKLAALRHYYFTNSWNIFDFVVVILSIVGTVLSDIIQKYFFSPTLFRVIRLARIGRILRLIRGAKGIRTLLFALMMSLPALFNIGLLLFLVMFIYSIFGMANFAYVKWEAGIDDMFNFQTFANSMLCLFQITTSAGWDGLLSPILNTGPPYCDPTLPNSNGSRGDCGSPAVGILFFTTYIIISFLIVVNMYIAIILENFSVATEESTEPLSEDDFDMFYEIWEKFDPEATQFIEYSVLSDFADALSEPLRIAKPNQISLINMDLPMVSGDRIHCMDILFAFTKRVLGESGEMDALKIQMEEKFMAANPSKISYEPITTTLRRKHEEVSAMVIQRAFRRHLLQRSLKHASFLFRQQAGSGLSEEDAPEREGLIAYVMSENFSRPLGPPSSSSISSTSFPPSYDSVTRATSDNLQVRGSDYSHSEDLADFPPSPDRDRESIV

[13] = biological target: Sodium-dependent noradrenaline transporter (Homo sapiens) (UniProt P23975); experiment: Inhibition of NET (unknown origin) at 30 uM
Chain of Sodium-dependent noradrenaline transporter (Homo sapiens) (P23975 whole entry): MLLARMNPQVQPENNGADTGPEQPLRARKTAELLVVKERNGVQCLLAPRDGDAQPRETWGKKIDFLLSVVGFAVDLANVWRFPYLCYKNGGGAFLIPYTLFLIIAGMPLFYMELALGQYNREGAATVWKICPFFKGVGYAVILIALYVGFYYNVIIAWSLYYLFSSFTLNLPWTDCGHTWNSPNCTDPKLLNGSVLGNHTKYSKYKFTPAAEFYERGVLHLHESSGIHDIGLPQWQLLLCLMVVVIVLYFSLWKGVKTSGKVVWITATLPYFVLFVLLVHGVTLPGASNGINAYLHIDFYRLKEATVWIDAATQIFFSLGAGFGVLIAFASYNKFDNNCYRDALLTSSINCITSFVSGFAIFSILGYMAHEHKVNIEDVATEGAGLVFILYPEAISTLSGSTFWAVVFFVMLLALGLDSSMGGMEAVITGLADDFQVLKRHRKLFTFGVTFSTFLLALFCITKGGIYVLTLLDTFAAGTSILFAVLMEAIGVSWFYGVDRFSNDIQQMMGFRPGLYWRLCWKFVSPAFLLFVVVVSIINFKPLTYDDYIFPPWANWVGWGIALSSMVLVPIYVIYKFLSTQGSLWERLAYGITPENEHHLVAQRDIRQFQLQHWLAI

[14] = Clearance in beagle dog at 10 mg/kg, iv; type: ADME, organism-based, Canis lupus familiaris; design: dose 10 mg/kg, route intravenous; conditions: in vivo; outline: as §3
[15] = AUC in beagle dog at 10 mg/kg, iv; type: ADME, organism-based, Canis lupus familiaris; design: dose 10 mg/kg, route intravenous; conditions: plasma; outline: as §3
[16] = Volume of distribution in rat at 10 mg/kg, iv; type: ADME, organism-based; design: dose 10 mg/kg, route intravenous; conditions: in vivo; outline: as §3
[17] = biological target: Voltage-dependent L-type calcium channel subunit alpha-1C (Homo sapiens, UniProt Q13936); experiment: Inhibition of […] channel Cav1.2 (unknown origin); outline: as §2
[18] = Half life in beagle dog at 10 mg/kg, iv; type: ADME, organism-based, Canis lupus familiaris; design: dose 10 mg/kg, route intravenous; conditions: in vivo; outline: as §3
[19] = biological target: T1, Potassium voltage-gated channel subfamily KQT member 1 (Homo sapiens, UniProt P51787); experiment: Inhibition of potassium channel IKs (unknown origin); outline: as §2
T1 sequence (P51787 whole entry): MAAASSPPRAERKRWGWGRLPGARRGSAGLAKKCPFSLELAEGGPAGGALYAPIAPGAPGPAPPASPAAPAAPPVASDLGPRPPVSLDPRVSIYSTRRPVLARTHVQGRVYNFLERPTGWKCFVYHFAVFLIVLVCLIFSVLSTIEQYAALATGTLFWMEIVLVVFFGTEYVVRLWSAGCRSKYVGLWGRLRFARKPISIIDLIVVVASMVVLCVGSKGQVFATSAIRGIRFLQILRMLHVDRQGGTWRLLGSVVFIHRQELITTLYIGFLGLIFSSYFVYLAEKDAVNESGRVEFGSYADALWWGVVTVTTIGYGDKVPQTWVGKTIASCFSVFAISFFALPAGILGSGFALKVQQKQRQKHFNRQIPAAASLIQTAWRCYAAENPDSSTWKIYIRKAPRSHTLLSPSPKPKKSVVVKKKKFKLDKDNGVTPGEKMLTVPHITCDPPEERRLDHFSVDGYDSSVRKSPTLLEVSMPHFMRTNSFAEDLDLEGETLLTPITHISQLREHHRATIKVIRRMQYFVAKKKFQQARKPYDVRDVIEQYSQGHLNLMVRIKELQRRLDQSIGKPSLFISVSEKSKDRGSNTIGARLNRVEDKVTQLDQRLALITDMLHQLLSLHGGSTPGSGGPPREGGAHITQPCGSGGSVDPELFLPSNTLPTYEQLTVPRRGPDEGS

[20] = biological target: Potassium voltage-gated channel subfamily A member 5 (Homo sapiens, UniProt P22460); experiment: Inhibition of potassium channel Kv1.5 (unknown origin); outline: as §2
Chain of Potassium voltage-gated channel subfamily A member 5 (P22460 whole entry): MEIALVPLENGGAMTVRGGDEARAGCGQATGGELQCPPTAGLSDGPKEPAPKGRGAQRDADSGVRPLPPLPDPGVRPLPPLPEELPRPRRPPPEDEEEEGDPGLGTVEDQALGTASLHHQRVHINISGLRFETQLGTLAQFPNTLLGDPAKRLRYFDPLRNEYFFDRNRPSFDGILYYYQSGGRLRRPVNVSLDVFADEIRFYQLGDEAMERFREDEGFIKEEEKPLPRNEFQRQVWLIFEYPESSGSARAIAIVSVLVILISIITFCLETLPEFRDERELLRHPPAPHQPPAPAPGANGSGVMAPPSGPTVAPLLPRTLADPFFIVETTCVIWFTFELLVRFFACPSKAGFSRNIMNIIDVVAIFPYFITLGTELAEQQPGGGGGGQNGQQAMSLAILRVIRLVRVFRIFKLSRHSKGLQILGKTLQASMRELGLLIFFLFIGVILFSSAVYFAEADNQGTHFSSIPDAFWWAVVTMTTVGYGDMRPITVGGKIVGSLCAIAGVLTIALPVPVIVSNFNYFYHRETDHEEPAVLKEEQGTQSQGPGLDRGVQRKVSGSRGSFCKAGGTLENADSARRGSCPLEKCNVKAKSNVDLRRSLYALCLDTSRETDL

[21] = biological target: 5-hydroxytryptamine receptor 4 (Homo sapiens) (UniProt Q13639); experiment: Inhibition of 5-HT4 receptor (unknown origin) at 30 uM
Chain of 5-hydroxytryptamine receptor 4 (Homo sapiens) (Q13639 whole entry): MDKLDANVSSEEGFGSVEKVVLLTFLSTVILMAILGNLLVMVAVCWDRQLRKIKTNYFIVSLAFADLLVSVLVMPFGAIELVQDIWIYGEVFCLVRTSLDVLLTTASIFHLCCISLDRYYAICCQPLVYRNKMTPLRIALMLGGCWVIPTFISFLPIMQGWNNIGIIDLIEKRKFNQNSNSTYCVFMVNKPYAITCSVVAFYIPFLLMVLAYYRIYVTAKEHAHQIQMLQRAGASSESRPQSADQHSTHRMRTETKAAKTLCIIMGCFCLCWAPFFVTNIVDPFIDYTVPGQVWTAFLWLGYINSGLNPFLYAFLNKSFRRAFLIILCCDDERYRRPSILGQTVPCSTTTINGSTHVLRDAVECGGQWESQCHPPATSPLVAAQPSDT

[22] = Half life in rat at 10 mg/kg, iv; type: ADME, organism-based; design: dose 10 mg/kg, route intravenous; conditions: in vivo; outline: as §3
[23] = Volume of distribution in beagle dog at 10 mg/kg, iv; type: ADME, organism-based, Canis lupus familiaris; design: dose 10 mg/kg, route intravenous; conditions: in vivo; outline: as §3
[24] = biological target: Sodium-dependent serotonin transporter (Homo sapiens) (UniProt P31645); experiment: Inhibition of SERT (unknown origin) at 30 uM
[25] = AUC in rat at 10 mg/kg, iv; type: ADME, organism-based; design: dose 10 mg/kg, route intravenous; conditions: plasma; outline: as §3

MIC90 (Pseudomonas aeruginosa [1]) [µg/mL]	solubility [2] [µM]	MIC90 (Escherichia coli [3]) [µg/mL]	logD [4]	MIC90 (Staphylococcus aureus) [µg/mL]	IC50 [5] [nM]	fraction unbound [6]	Structure (SMILES)	IC50 [7] [nM]	other results
0.5 (≈ 1.04 µM)	> 333	0.5 (≈ 1.04 µM)	-0.05	1 (≈ 2.09 µM)	3	0.64	Cc1cc(=O)n(C[C@H](N)[C@H]2CC[C@H](NCc3ccc4c(n3)NC(=O)CO4)CC2)c2cc(F)ccc12		
0.5 (≈ 1.04 µM)	> 333	0.5 (≈ 1.04 µM)	-0.36	1 (≈ 2.09 µM)	1	0.7	COc1ccc2ncc(=O)n(C[C@H](N)[C@H]3CC[C@H](NCc4ccc5c(n4)NC(=O)CO5)CC3)c2c1	> 333000	
2 (≈ 4.16 µM)	> 333	0.5 (≈ 1.04 µM)	0.06	4 (≈ 8.32 µM)	2	0.66	Cc1cc(=O)n(C[C@H](N)[C@H]2CC[C@H](NCc3ncc4c(n3)NC(=O)CO4)CC2)c2cc(F)ccc12	> 333000	
8 (≈ 16.7 µM)	> 333	1 (≈ 2.09 µM)		2 (≈ 4.18 µM)	2		COc1ccc2ncc(=O)n(CC[C@]3(N)CC[C@H](NCc4ccc5c(n4)NC(=O)CO5)CC3)c2c1		
0.25 (≈ 0.536 µM)	> 333	< 0.06	-0.41	1 (≈ 2.14 µM)	28	0.7	N[C@@H](Cn1c(=O)cnc2ccc(F)cc21)[C@H]1CC[C@H](NCc2ccc3c(n2)NC(=O)CO3)CC1	174000	
16 (≈ 33.4 µM)	> 333	8 (≈ 16.7 µM)	-0.84	128 (≈ 267 µM)	33	> 0.7	COc1cnc2ccc(=O)n(C[C@@H](N)[C@H]3CC[C@H](NCc4ccc5c(n4)NC(=O)CO5)CC3)c2c1	> 100000	
> 64	> 333	16 (≈ 31.3 µM)		64 (≈ 125 µM)	39		CNC(Cn1c(=O)cnc2cc(F)c(OC)cc21)[C@H]1CC[C@H](NCc2ncc3c(n2)NC(=O)CO3)CC1 (mixture of isomers)		
							C[C@H]1COc2c(N3CCN(C)CC3)c(F)cc3c(=O)c(C(=O)O)cn1c23.C[C@H]1COc2c(N3CCN(C)CC3)c(F)cc3c(=O)c(C(=O)O)cn1c23.O [LEVOFLOXACIN]		MIC90 (Escherichia coli [8]): 16 µg/mL; MIC90 (Pseudomonas aeruginosa [9]): 16 µg/mL; MIC90 (Klebsiella pneumoniae): 64 µg/mL
8 (≈ 16.1 µM)	> 333	2 (≈ 4.03 µM)	0.25	0.5 (≈ 1.01 µM)	5	0.68	COc1ccc2ncc(=O)n(CC(N)C3(F)CCC(NCc4ccc5c(n4)NC(=O)CO5)CC3)c2c1 (racemic)	> 33000	
1 (≈ 2.09 µM)	> 333	0.5 (≈ 1.04 µM)	-0.86	8 (≈ 16.7 µM)	2	0.78	COc1cnc2ccc(=O)n(C[C@H](N)[C@H]3CC[C@H](NCc4ccc5c(n4)NC(=O)CO5)CC3)c2c1	> 333000	IC50 [10]: > 333000 nM; clearance [11]: 47 mL/min/kg; IC50 [12]: > 333000 nM; inhibition [13]: 52%; MIC90 (Escherichia coli [8]): 0.5 µg/mL (≈ 1.04 µM); MIC90 (Pseudomonas aeruginosa [9]): 4 µg/mL (≈ 8.36 µM); clearance [14]: 14 mL/min/kg; AUC [15]: 3800 ng·h/mL; Vd [16]: 13 L/kg; IC50 [17]: > 333000 nM; half-life [18]: 8 h; IC50 [19]: > 333000 nM; MIC90 (Klebsiella pneumoniae): 8 µg/mL (≈ 16.7 µM); IC50 [20]: > 333000 nM; inhibition [21]: 32%; half-life [22]: 9 h; Vd [23]: 2.7 L/kg; inhibition [24]: 32%; AUC [25]: 3900 ng·h/mL
0.5 (≈ 1.04 µM)	> 333	0.2 (≈ 0.417 µM)	-0.48	1 (≈ 2.09 µM)	2	0.6	COc1ccc2ncc(=O)n(C[C@H](N)[C@H]3CC[C@H](NCc4ncc5c(n4)NC(=O)CO5)CC3)c2c1	> 333000	
2 (≈ 4.02 µM)	> 333	2 (≈ 4.02 µM)	-0.42	4 (≈ 8.04 µM)	4	0.56	COc1cc2c(cc1F)ncc(=O)n2C[C@H](N)[C@H]1CC[C@H](NCc2ncc3c(n2)NC(=O)CO3)CC1	> 333000	
2 (≈ 4.18 µM)	> 333	0.5 (≈ 1.04 µM)	-0.54	8 (≈ 16.7 µM)	5	0.71	COc1ccc2ccc(=O)n(C[C@H](N)[C@H]3CC[C@H](NCc4ncc5c(n4)NC(=O)CO5)CC3)c2c1	> 100000	
2 (≈ 4.29 µM)	> 333	1 (≈ 2.14 µM)	-1.02	16 (≈ 34.3 µM)	34		N[C@@H](Cn1c(=O)ccc2ncc(F)cc21)[C@H]1CC[C@H](NCc2ccc3c(n2)NC(=O)CO3)CC1	> 100000	
